# Data published in ChEMBL document CHEMBL3804792, “Discovery and analgesic evaluation of 8-chloro-1,4-dihydropyrido[2,3-b]pyrazine-2,3-dione as a novel potent d-amino acid oxidase inhibitor” (Eur J Med Chem, 2016).
# Active and inactive are the calls of the source.
# Experiments:
# Mus musculus [1] = test: Analgesic activity in Swiss mouse assessed as inhibition of formalin-induced tonic pain at 10 mg/kg administered as oral gavage 30 mins prior to formalin challenge measured from 20 to 40 mins relative to normal saline control; type: functional; set-up: scale not given: the % may be the effect or the level left
# In short: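 Fasted male Swiss mice (18-22 g), n = 6. Dosed 10 mg/kg by oral gavage 30 min before 10 µL of 5% formalin in 0.9% saline injected s.c. into the dorsal right hindpaw. Licking/biting duration was scored manually and pooled over 20-40 min as tonic pain. Drug dissolved in normal saline at pH 7.3-7.5. Compared with a saline control group.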
# [2] = Apparent oral bioavailability in Swiss mouse at 10 mg/kg administered as oral gavage; type: ADME, organism-based; conditions: in vivo, read-out: Fapp
# Mus musculus [3] = test: Reversal of morphine analgesic tolerance in 10 ug, it BID for 7 days morphine pre-treated Swiss mouse assessed as latency of licking/biting/jumping at 10 ug, it administered as single bolus injection 15 mins prior to morphine challenge on day 8 by hot-plate test; type: functional, organism-based
# In short: (§1)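 Swiss mice (n = 6 per group) received intrathecal saline, morphine, or compound (10 µg) plus morphine twice daily, 12 h apart, for 7 days. On day 8, a single intrathecal saline or compound dose was given 15 min before saline or morphine challenge. Hot plate at 55 ± 0.1 °C with 40 s cut-off; lick/bite/jump latency read before and 0.5, 1, 2 h after injection on days 1, 3, 5, 7, 8. AUC0–2 h analysed by two-way ANOVA with Student-Newman-Keuls test.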
# Rattus norvegicus [4] = species on record: Rattus norvegicus; test: Analgesic activity in Wistar rat spinal nerve ligation-induced neuropathic pain model assessed as reduction in mechanical allodynia assessed as increase in ipsilateral paw withdrawal response at 30 ug, it measured after 0.5 to 4 hrs; type: functional, organism-based
# In short: (§2)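 Spinal nerve-ligated male Wistar rats, included only with ipsilateral withdrawal threshold < 8 g and no major impairment, dosed intrathecally. Mechanical thresholds (von Frey monofilaments on a metal grid) and radiant-heat paw withdrawal latency (20 s cut-off, mean of three trials 10 min apart) measured on both paws before and 0.5, 1, 2, 4 h after dosing. Thresholds converted to % MPE; two-way ANOVA.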
# D-amino-acid oxidase [5] = target: D-amino-acid oxidase (Homo sapiens, UniProt P14920); test: Inhibition of human recombinant DAAO using D-alanine as substrate assessed as pyruvate production incubated for 60 mins by microplate reader analysis
# Rattus norvegicus [6] = test: Analgesic activity in Wistar rat assessed as inhibition of formalin-induced paw flinch response in acute phase up to 3 ug, it administered as bolus injection 30 mins prior to formalin challenge measured within 10 mins relative to normal saline control; type: functional, organism-based
# In short: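 Intrathecally catheterized male Wistar rats (n = 6 per group) got a bolus of saline (10 µL) or compound (0.1–3 µg) 30 min before 50 µL 5% formalin sc into dorsal right hindpaw. Flinches counted in 1-min epochs every 10 min for 90 min; acute phase is the first 10 min. Compared with saline by one-way ANOVA and Student-Newman-Keuls test.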
# Rattus norvegicus [7] = species on record: Rattus norvegicus; test: Analgesic activity in Wistar rat spinal nerve ligation-induced neuropathic pain model assessed as reduction in mechanical allodynia assessed as increase in ipsilateral paw withdrawal response at 30 ug, it measured after 1 hr; type: functional
# In short: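 Spinal nerve-ligated male Wistar rats, intrathecally catheterised; only rats with threshold <8 g and no major impairment were included. After intrathecal dosing, ipsilateral hind-limb withdrawal threshold to monofilaments was measured on a metal grid after ≥30 min acclimation, at 0.5, 1, 2 and 4 h. n = 6. Results converted to %MPE against baseline.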
# Rattus norvegicus [8] = species on record: Rattus norvegicus; test: Effect on contralateral paw withdrawal in Wistar rat spinal nerve ligation-induced neuropathic pain model at 30 ug, it measured after 0.5 to 4 hrs; type: ADME, organism-based; conditions: in vivo, icv_or_intrathecal; in short: as §2
# D-amino-acid oxidase [9] = target: D-amino-acid oxidase (Rattus norvegicus, UniProt O35078); test: Inhibition of rat spinal DAAO using D-alanine as substrate assessed as pyruvate production incubated for 60 mins by microplate reader analysis
# Mus musculus [10] = test: Analgesic activity in sc dosed Swiss mouse assessed as inhibition of formalin-induced tonic pain administered 30 mins prior to formalin challenge measured from 20 to 40 mins relative to normal saline control; type: functional
# In short: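 Male Swiss mice, n = 6 per group. Dosed s.c. at 0.3-30 mg/kg in saline (10 mL/kg) 30 min before 10 µL of 5% formalin s.c. into the dorsal right hindpaw. Licking/biting time was pooled over 20-40 min as tonic pain. Values compared with saline control. Emax and ED50 taken from the dose-response. One-way ANOVA with Student-Newman-Keuls test.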
# Mus musculus [11] = test: Attenuation of morphine analgesic tolerance in Swiss mouse assessed as latency of licking/biting/jumping at 10 ug, it bid coadministered with morphine at 12 hr intervals for 7 days by hot-plate test; type: functional, organism-based; in short: as §1
# Rattus norvegicus [12] = species on record: Rattus norvegicus; test: Analgesic activity in Wistar rat spinal nerve ligation-induced neuropathic pain model assessed as reduction in heat hyperalgesia assessed as increase in ipsilateral paw withdrawal response at 30 ug, it measured after 1 hr; type: functional
# In short: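 Spinal nerve-ligated male Wistar rats, intrathecally catheterised; only those with ipsilateral withdrawal threshold <8 g were used. After intrathecal dosing, radiant heat was applied to the plantar hind paw and withdrawal latency read, cut-off 20 s. Each paw tested three times at 10-min intervals and averaged. n = 6. Read at 0.5, 1, 2 and 4 h.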
# D-amino-acid oxidase [13] = target: D-amino-acid oxidase (Sus scrofa, UniProt P00371); test: Inhibition of DAAO in porcine kidney homogenate using D-alanine as substrate assessed as pyruvate production incubated for 5 mins by microplate reader analysis
# Rattus norvegicus [14] = test: Analgesic activity in it dosed Wistar rat assessed as inhibition of formalin-induced paw flinch response in tonic phase administered as bolus injection 30 mins prior to formalin challenge measured from 10 to 90 mins relative to normal saline control; type: functional
# In short: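 Intrathecally catheterised male Wistar rats, n = 6 per group. A bolus of 0.1-3 µg was given intrathecally 30 min before 50 µL of 5% formalin s.c. into the dorsal right hindpaw. Flinches counted in 1-min epochs at 10-min intervals over 90 min. […] Saline (10 µL) group as control.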
# Mus musculus [15] = test: Analgesic activity in Swiss mouse assessed as inhibition of formalin-induced acute pain at 0.3 to 10 mg/kg, sc administered 30 mins prior to formalin challenge measured within 5 mins relative to normal saline control; type: functional, organism-based
# In short: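 Male Swiss mice (18e22 g), n = 6 per group; saline (10 mL/kg) or compound sc 30 min before 10 µL 5% formalin in 0.9% saline sc into dorsal right hindpaw. Licking/biting duration manually pooled over 0–5 min (acute phase) and compared with saline group; one-way ANOVA with Student-Newman-Keuls post-hoc test.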
# Rattus norvegicus [16] = species on record: Rattus norvegicus; test: Analgesic activity in Wistar rat spinal nerve ligation-induced neuropathic pain model assessed as reduction in heat hyperalgesia assessed as increase in ipsilateral paw withdrawal response at 30 ug, it measured after 0.5 to 4 hrs; type: functional, organism-based; in short: as §2
# Rattus norvegicus [17] = test: Analgesic activity in Wistar rat assessed as inhibition of NMDA-induced pain at 10 ug, it administered 30 mins prior to NMDA challenge measured for 10 mins; type: functional, organism-based
# In short: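 Male Wistar rats with lumbar intrathecal PE-10 catheters, placement checked by lidocaine-induced hind-limb paralysis; n = 6 per group. Intrathecal saline, MK-801 or compound 30 min before intrathecal NMDA (5 nmol). Scratching, biting and licking duration recorded for 10 min; means ± S.E.M., one-way ANOVA with Student-Newman-Keuls test versus saline.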
# Rattus norvegicus [18] = test: Analgesic activity in Wistar rat assessed as inhibition of NMDA-induced pain at 0.1 ug, it administered 30 mins prior to NMDA challenge measured for 10 mins; type: functional
# In short: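 Male Wistar rats (180-250 g), n = 6 per group, with intrathecal lumbar PE-10 catheters checked by lidocaine paralysis. Dosed 0.1 µg intrathecally 30 min before 5 nmol NMDA given intrathecally. Duration of scratching, biting and licking recorded for 10 min immediately after NMDA. Saline (10 µL) group as control. One-way ANOVA with Student-Newman-Keuls test.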
# D-amino-acid oxidase (Homo sapiens, UniProt P14920), sequence (P14920 whole entry): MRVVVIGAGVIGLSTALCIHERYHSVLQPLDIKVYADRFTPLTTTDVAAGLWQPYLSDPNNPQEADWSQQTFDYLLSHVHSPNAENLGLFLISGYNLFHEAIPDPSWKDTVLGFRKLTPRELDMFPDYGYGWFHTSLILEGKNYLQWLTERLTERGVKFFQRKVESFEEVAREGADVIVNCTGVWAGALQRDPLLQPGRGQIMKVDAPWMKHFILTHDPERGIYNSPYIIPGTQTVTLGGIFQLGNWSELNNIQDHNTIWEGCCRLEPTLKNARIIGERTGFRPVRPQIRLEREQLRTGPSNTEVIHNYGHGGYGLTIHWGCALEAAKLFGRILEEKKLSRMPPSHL
# D-amino-acid oxidase (Rattus norvegicus, UniProt O35078), sequence (O35078 whole entry): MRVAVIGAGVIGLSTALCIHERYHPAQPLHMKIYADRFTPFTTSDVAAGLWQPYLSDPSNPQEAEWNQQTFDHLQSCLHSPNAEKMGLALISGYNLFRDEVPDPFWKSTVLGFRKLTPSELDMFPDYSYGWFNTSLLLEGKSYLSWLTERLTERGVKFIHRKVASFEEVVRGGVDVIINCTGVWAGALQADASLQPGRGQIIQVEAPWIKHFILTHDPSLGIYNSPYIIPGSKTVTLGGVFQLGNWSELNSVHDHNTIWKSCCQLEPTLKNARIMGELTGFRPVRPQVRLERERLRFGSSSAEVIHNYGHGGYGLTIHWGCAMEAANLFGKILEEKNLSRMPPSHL
# D-amino-acid oxidase (Sus scrofa, UniProt P00371), sequence (P00371 whole entry): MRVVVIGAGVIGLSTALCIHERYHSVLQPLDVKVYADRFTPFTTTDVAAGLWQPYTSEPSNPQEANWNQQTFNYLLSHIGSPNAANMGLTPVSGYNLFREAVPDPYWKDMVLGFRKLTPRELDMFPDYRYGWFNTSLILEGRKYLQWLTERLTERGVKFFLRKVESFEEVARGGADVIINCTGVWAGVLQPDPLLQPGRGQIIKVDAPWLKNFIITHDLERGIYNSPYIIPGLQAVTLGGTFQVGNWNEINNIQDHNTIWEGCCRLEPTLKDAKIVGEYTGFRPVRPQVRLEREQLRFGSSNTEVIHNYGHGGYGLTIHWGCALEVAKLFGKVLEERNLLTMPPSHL
SMILES,IC50 (D-amino-acid oxidase [13]) [µM],further results
O=c1[nH]c2nccc(Cl)c2[nH]c1=O,0.18,"Activity (Mus musculus [1]): 30%; bioavailability [2]: 30%; Activity (Mus musculus [3]): Active; Activity (Rattus norvegicus [4]): Active; IC50 (D-amino-acid oxidase [5]): 0.21 µM; Activity (Rattus norvegicus [6]): inactive; MPE (Rattus norvegicus [7]): 54.4%; Activity (Rattus norvegicus [8]): Non-toxic; IC50 (D-amino-acid oxidase [9]): 0.14 µM; Activity (Mus musculus [10]): Dose-dependent effect; ED50 (Mus musculus [10]): 1.8 mg/kg; Emax (Mus musculus [10]): 49%; Activity (Mus musculus [11]): Active; MPE (Rattus norvegicus [12]): 80.8%; Activity (Rattus norvegicus [14]): Dose-dependent effect; ED50 (Rattus norvegicus [14]): 0.25 µg; Emax (Rattus norvegicus [14]; Rattus norvegicus, Wistar): 67.1%; Activity (Mus musculus [15]): inactive; Activity (Rattus norvegicus [16]): Active; Activity (Rattus norvegicus [17]): inactive"
O=c1[nH]c2ccc(OCCc3ccccc3)nc2[nH]c1=O,> 300,
Cc1c(Br)cnc2nc(O)c(O)nc12,0.4,
COc1ccnc2[nH]c(=O)c(=O)[nH]c12,85.7,
Oc1nc2cccnc2nc1O,5.7,
Cc1ccc2nc(O)c(O)nc2n1,17.7,
Oc1nc2cc(C(F)(F)F)cnc2nc1O,22.9,
O=c1[nH]c2nccc(Br)c2[nH]c1=O,0.22,IC50 (D-amino-acid oxidase [5]): 2.24 µM; IC50 (D-amino-acid oxidase [9]): 2.24 µM
O=c1[nH]c2ccc(OCc3ccccc3)nc2[nH]c1=O,> 300,
Oc1noc2cc(Cl)ccc12,0.21,IC50 (D-amino-acid oxidase [9]): 0.09 µM
CC(C)Oc1ccnc2[nH]c(=O)c(=O)[nH]c12,> 100,
CCOc1ccnc2[nH]c(=O)c(=O)[nH]c12,> 100,
Cc1ccnc2[nH]c(=O)c(=O)[nH]c12,0.63,
O=c1[nH]c2ncc(Cl)c(Cl)c2[nH]c1=O,0.65,
Oc1nc2ccccc2nc1O,33.6,
CCOc1ccc2[nH]c(=O)c(=O)[nH]c2n1,> 100,
Cc1c(Cl)cnc2nc(O)c(O)nc12,0.26,IC50 (D-amino-acid oxidase [5]): 1.13 µM; IC50 (D-amino-acid oxidase [9]): 4.16 µM
O=c1[nH]c2ncc(Br)c(Cl)c2[nH]c1=O,0.48,

SMILES,IC50 (D-amino-acid oxidase [13]) [µM],further results
Oc1nc2cc(Br)cnc2nc1O,12.4,
Cc1c(F)cnc2[nH]c(=O)c(=O)[nH]c12,0.15,IC50 (D-amino-acid oxidase [5]): 0.34 µM; IC50 (D-amino-acid oxidase [9]): 0.15 µM
O=c1[nH]c2nccc(OCCCc3ccccc3)c2[nH]c1=O,> 300,
O=c1[nH]c2nccc(Oc3ccccc3)c2[nH]c1=O,> 1000,
O=c1[nH]c2nccc(OCCc3ccccc3)c2[nH]c1=O,> 300,
O=c1[nH]c2ncc(Br)c(Br)c2[nH]c1=O,0.53,
O=c1[nH]c2nccc(OCc3ccccc3)c2[nH]c1=O,> 300,
COC(=O)c1cnc2[nH]c(=O)c(=O)[nH]c2c1,> 1000,
Oc1nc2ccc(Cl)nc2nc1O,20.3,
COc1ccc2nc(O)c(O)nc2n1,> 100,
O=C(O)c1cnc2[nH]c(=O)c(=O)[nH]c2c1,> 1000,
Oc1nc2cc(Cl)cnc2nc1O,6.7,
C[C@]12N[C@H](Cc3ccccc31)c1ccccc12 [DIZOCILPINE],,inhibition (INH) (Rattus norvegicus [18]): 80%
CCc1ccnc2[nH]c(=O)c(=O)[nH]c12,2.4,
Cc1cnc2nc(O)c(O)nc2c1,36.7,
O=c1[nH]c2nccc(C(F)(F)F)c2[nH]c1=O,0.52,
O=c1[nH]c2ncc(Cl)c(Br)c2[nH]c1=O,0.24,IC50 (D-amino-acid oxidase [5]): 1.38 µM; IC50 (D-amino-acid oxidase [9]): 7.99 µM
O=c1[nH]c2cc(F)cnc2[nH]c1=O,0.46,
